What was measured:
[1] = test system: Mus musculus; assay: Toxicity in human HCT116 cells xenografted Rag1 knockout mouse assessed as mortality at 20 mg/kg, ip qd for 14 days; format: organism-based, HCT-116; design: dose 20 mg/kg, route intraperitoneal; conditions: in vivo, 336 h
Outline: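 Age-matched specific pathogen-free female Rag1-/- mice bearing subcutaneous HCT-116 tumours (5 × 10⁶ cells inoculated in PBS), n = 7 per group. Drug given ip at 20 mg/kg once daily for 14 days in 7.5% DMSO/42.5% PEG-400/20% 2-hydroxypropyl-β-cyclodextrin/30% water; controls received vehicle alone. Bodyweight recorded daily; mice culled when weight loss exceeded 20% of starting weight.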

[2] = test system: HCT-116; assay: Antitumor activity against human HCT116 cells xenografted in Rag1 knockout mouse assessed as tumor growth inhibition at 20 mg/kg, ip qd for 14 days relative to untreated control; format: functional; conditions: HCT-116, ip, 336 h, route intraperitoneal, read-out: GI
Outline: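 Female specific-pathogen-free Rag1−/− mice, age-matched, inoculated subcutaneously with 5×10⁶ HCT-116 cells in PBS. Dosed ip at 20 mg/kg q.d. for 14 days in 7.5% DMSO/42.5% PEG-400/20% hydroxypropyl-β-cyclodextrin/30% water; controls received vehicle only; n = 7 per group. Tumour volume measured three times weekly; 1-way ANOVA with Holm-Sidak comparison at study end.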

[3] = test system: Mus musculus; assay: Toxicity in human HCT116 cells xenografted Rag1 knockout mouse assessed as body weight loss at 20 mg/kg, ip qd measured up to day 10; format: organism-based, HCT-116; design: dose 20 mg/kg, route intraperitoneal; conditions: in vivo
Outline: (§1)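 Female specific-pathogen-free Rag1−/− mice carrying subcutaneous HCT-116 tumours, given 20 mg/kg ip daily for 14 days in a DMSO/PEG-400/hydroxypropyl-β-cyclodextrin/water vehicle; controls received vehicle; n = 7 per group. Bodyweight recorded daily; mice culled if loss exceeded 20% of starting weight.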

[4] = test system: Mus musculus; assay: Toxicity in human HCT116 cells xenografted Rag1 knockout mouse assessed as body weight loss at 20 mg/kg, ip qd measured after 10 days relative to untreated control; format: organism-based, HCT-116; design: dose 20 mg/kg, route intraperitoneal; conditions: in vivo, 240 h; outline: as §1

In the case of `Cc1ccc([N+](=O)[O-])cc1S(=O)(=O)N(C)/N=C/c1cnc2ccc(Br)cn12`, the Activity [1] is reported as “Non-toxic”, the inhibition in vivo at 20 mg/kg [2] is reported as 23.2% and the Activity [3] is reported as “Non-toxic”. It also gave an Activity [4] of 15%.

From ChEMBL document CHEMBL1926509, “Discovery of pyrazolo[1,5-a]pyridines as p110α-selective PI3 kinase inhibitors” (Bioorg Med Chem, 2012)
